Paper PMC8865112 (Journal of Enzyme Inhibition and Medicinal Chemistry, 2022)

How the values were obtained:
SGC7901/DDP [1] = test: CCK-8 cell growth and sensitisation to DDP; format: cell-based, human
In short: (§1)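 Exponential-phase cells were trypsinised, diluted to 5 × 10^7/l and plated, then cultured 24 h at 37 °C. Test compound was added where indicated (DMF <0.2%), and DDP (saline stock 5.0 mM) was added 1 h later. After 72 h at 37 °C, CCK-8 was applied for 2 h and A450 was read. Live cells were calculated as % of the no-DDP, no-inhibitor control. Done in triplicate.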

A549/DDP [2] = test: CCK-8 cell growth and sensitisation to DDP; format: cell-based, human
In short: as §1

SGC7901/DDP [3] = test: Apoptosis percentages; format: cell-based, human; settings: DDP alone 2.0 μM, EDEA alone 1.0 and 2.0 μM
A549/DDP [4] = test: Apoptosis percentages; format: cell-based, human; settings: DDP alone 2.0 μM, EDEA alone 1.0 and 2.0 μM
SK-OV-3/DDP = test: CCK-8 cell growth and sensitisation to DDP; format: cell-based, human; settings: SK-OV-3/DDP cells versus SK-OV-3 cells
In short: as §1

COC1/DDP = test: CCK-8 cell growth and sensitisation to DDP; format: cell-based, human
In short: as §1

drug-resistant cancers = settings: cited from earlier work

SMILES | IC50 value of DDP in resistant versus parental cells (SGC7901/DDP [1]) | IC50 value of DDP in resistant versus parental cells (A549/DDP [2]) | effect of single agent on apoptosis percentages (SGC7901/DDP [3]) | effect of single agent on apoptosis percentages (A549/DDP [4]) | IC50 value of DDP in resistant versus parental cells (SK-OV-3/DDP) | IC50 value of DDP in resistant versus parental cells (COC1/DDP) | level that sensitised drug-resistant cancers to DDP in vitro (drug-resistant cancers)
N.N.[Cl][Pt][Cl] [DDP, cisplatin] | ~3 fold | ~7 fold | did not greatly alter | did not greatly alter | ~4 fold | ~4 fold | –
C=C(CC)C(=O)c1ccc(OCC(=O)O)c(Cl)c1Cl [EAA, ethacrynic acid] | – | – | – | – | – | – | ~20 µM
